Measured values taken from ChEMBL document CHEMBL4513216, “Probing the Open Global Health Chemical Diversity Library for Multistage-Active Starting Points for Next-Generation Antimalarials” (ACS Infect Dis, 2020).

Assay: Toxicity liver stage against HepG2, at 10uM
Format: cell-based
Set-up: test concentration 10 uM, cell line HepG2-A16-CD81EGFP
Conditions: human, HepG2-A16-CD81EGFP cells; read-out: INHIBITION
How it was run: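 Uninfected HepG2-A16-CD81EGFP cells, 3 × 10^3 per well, 1536-well, plated on prespotted compound at 10 μM final, parasite-free screening media added to match infected plates; puromycin 10 μM positive, DMSO 0.5% negative; run in parallel with 48 h PbLuc assay at 37 °C, 5% CO2; viability by CellTiter-Glo luminescence, normalized to controls.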

| Structure (SMILES) | cytotoxicity at 10 µM [%] |
| --- | --- |
| CC(C)(C)c1oc(C(N)=O)cc1CN1CCCCC1CN1CCOCC1 (configuration not stated) | -11.2 |
| CN1CCc2[nH]nc(C(=O)N3CCC4(CN(C)C(=O)O4)C3)c2C1 (configuration not stated) | -46.4 |
| O=C(CN1CC(c2ccccc2)CC1=O)N1CCC(c2ncc[nH]2)CC1 (configuration not stated) | -0.234 |
| Cc1nccn1CCC1CCN(c2ncccn2)CC1 | -3 |
| Cc1csc2ncnc(N3CCCC(Cn4cc(C(C)(C)O)nn4)C3)c12 (configuration not stated) | 2.74 |
| FC(F)(F)c1ccc(-n2ccnc2-c2cc3n(n2)CCNC3)cn1 | -4.65 |
| CCCc1cncnc1N1CCC(NCc2ccncc2)CC1 | 6.31 |
| COCC(C)Nc1ccc(-c2nc(Cc3ccc(F)cc3)no2)cn1 (configuration not stated) | 7.22 |
| CSCC(=O)N1CCCN(c2ccncc2C)CC1 | -6.09 |
| Cn1ncnc1-c1ccnc(N2CCC(C(O)c3cccs3)CC2)n1 (configuration not stated) | -39.2 |
| Cc1cc(C)c(C(=O)N2CCC3(CCCN(CC(C)(C)C)C3)C2)[nH]1 (configuration not stated) | -3.73 |
| COCCN1CCC(CN(C)c2nc3c(s2)c(C)nn3C)C1 (configuration not stated) | -4.36 |
| CCc1cnc(N)nc1N1CCN(C(C)=O)CC1 | -51.7 |
| Cc1ccc(-c2ccnc(NC(C)c3ncc[nH]3)n2)c(C)n1 (configuration not stated) | 3.29 |
| CS(=O)(=O)N1CCC(NCC2(N3CCOCC3)CCCCC2)CC1 | -3.27 |
| CNC1CCN(C2CCN(c3ccc(-c4ccco4)cc3)CC2)CC1 | -22.4 |
| CC(C)CN1CCc2[nH]cnc2C12CCN(C(=O)c1cc[nH]n1)CC2 | 0.363 |
| COCc1cc(N2CCN(Cc3ccncc3)CC2)n2nccc2n1 | -6.32 |
| O=C(O)C1(Oc2ccccc2)CCN(c2ccncc2)CC1 | -3.99 |

| Structure (SMILES) | cytotoxicity at 10 µM [%] |
| --- | --- |
| Cc1oc(-c2ccc(F)cc2F)nc1CN1C[C@@H](C)O[C@@H](C)C1 | -39.9 |
| Cc1cnccc1CN(C)C1CCN(c2ncnc3[nH]cnc23)CC1 | -42.9 |
| CCC[C@H]1CN(c2nccc(NCC)n2)C[C@@H]1NS(=O)(=O)N(C)C | -144 |
| Cn1cc(CN(Cc2cccc(-n3cccn3)c2)C2CC2)cn1 | -15.4 |
| Cc1nn(CCNC(C)Cn2cncn2)c(C)c1Cl (configuration not stated) | 13.4 |
| CC[C@H]1CN(C(=O)c2cnc(CN3CCCC3)s2)CC[C@@]1(C)O | -16 |
| Cc1c(F)cccc1CN1CCn2nc(CNC(=O)N(C)C)cc2C1 | -19.4 |
| Cc1c(CN2CCOCC2)c(O)n(CCO)c(=O)c1C#N | -2.78 |
| CCc1nc(C)cn1C(=O)Nc1ccccc1 | 2.52 |
| CCN1CCN(c2ncc(-c3cc(C)no3)c(-c3ccoc3C)n2)CC1 | 1.16 |
| CCOc1ccc(Cl)c(C(=O)NC)n1 | -4.63 |
| CC(NS(C)(=O)=O)C(=O)N1CCCN(Cc2cscn2)CC1 (configuration not stated) | -5.95 |
| CC(C)C(=O)NCCNC(=O)CCOc1cccc(F)c1 | -2.98 |
| CCc1nc2n(n1)CC(NCc1nc(-c3cccnc3)no1)CC2 (configuration not stated) | -8.66 |
| CCOc1ccc(CC(CNC(=O)c2ccoc2C)C(N)=O)cc1 (configuration not stated) | 7.87 |
| Cc1nn(C)c(C)c1C1CCCN1C(=O)CCCn1cccn1 (configuration not stated) | -0.685 |
| CNS(=O)(=O)c1ccc(C(=O)N2CCCC2c2cnn(C)c2)o1 (configuration not stated) | -8.28 |
| CCc1ccc(O)c(C(=O)NC2CCN(Cc3ccncc3)CC2)c1 | 5.52 |
| COCCCNC(=O)NCc1ccc(C)cc1 | 3.37 |

| Structure (SMILES) | cytotoxicity at 10 µM [%] |
| --- | --- |
| CCOc1cccc(CNC(=O)NCC(O)c2cccc(F)c2)c1 (configuration not stated) | -2.92 |
| CCOc1ccc(CC(=O)N2CCN(c3nccn3CC)CC2)cc1 | 11.1 |
| Cc1ccc(CN[C@@H]2COC[C@H]2c2ccc(F)cc2)cc1C | 9.07 |
| COc1ccc(C(C)(C)C)cc1CN1CCn2c(CO)nnc2C1 | 10.4 |
| CC(C)CN1CCN(S(=O)(=O)c2cn(C)cn2)Cc2cccnc21 | -144 |
| CC(=O)N1CCO[C@@H]2CN(C(=O)c3ccc4ncccc4c3)CC[C@@H]2C1 | 8.22 |
| Cc1cccc(CN2CCOC3(COCCN(CCN(C)C)C3)C2)n1 (configuration not stated) | -113 |
| CNC(=O)c1cc2c(nc1NCC(C)C)CCN(C)CC2 | -153 |
| Cc1cc(CN2CC[C@H]3C[C@H](C(=O)Nc4cccnc4C)O[C@@H]3C2)no1 | -67 |
| CCCN1CCCn2c(nc(CNC(=O)N3CCCC3)cc2=O)C1 | 12.1 |
| Cn1nc(C(=O)N2CCOCC2)c2c1CN(CC1CC1)C2 | -90.1 |
| O=C1COC2(CCN(Cc3cccnc3)CC2)CN1c1ccccc1 | -113 |
| c1ccc(CN2CCn3c(Cn4cncn4)cnc3C2)nc1 | -70.7 |
| Cc1ccc2c(n1)N(CCN(C)C)CCN(C(=O)c1ccoc1)C2 | -74.4 |
| Cc1nc(COC[C@@H]2CCC[C@@]23CNCCO3)cs1 | 3.29 |
| CCOc1ccc2ccccc2c1CNCC1CCNCC1 | -9.67 |
| O=C1NC2(CCN(Cc3nccs3)CC2)CC1c1ccncc1 (configuration not stated) | -1.31 |
| CCSc1ncc(CN2C[C@@H]3CC[C@H]2CN(C2CCOCC2)C3)cn1 | -6.38 |
| COc1ccc(Cl)cc1S(=O)(=O)N1C[C@H]2CC[C@@H](C1)N(C)C2=O | 3.98 |
